Reference: ChEMBL document CHEMBL1157638, “Fluorescent epigenetic small molecule induces expression of the tumor suppressor ras-association domain family 1A and inhibits human prostate xenograft” (J Med Chem, 2010)
The source made the active and inactive calls. The rule behind the calls is not given here.

Tests used:
[1] = test system: SK-MEL-28; assay: Growth inhibition of human SK-MEL-28 cells; format: functional
[2] = test system: ACHN; assay: Growth inhibition of human ACHN cells assessed as cell growth at 10 nM relative to untreated control; format: functional; conditions: read-out: Activity
[3] = test system: KM12; assay: Growth inhibition of human KM12 cells assessed as cell growth at 1 uM relative to untreated control; format: functional; conditions: read-out: Activity
[4] = test system: SK-MEL-2; assay: Growth inhibition of human SK-MEL-2 cells assessed as cell growth at 10 nM relative to untreated control; format: functional; conditions: read-out: Activity
[5] = test system: HT-29; assay: Growth inhibition of human HT-29 cells assessed as cell growth at 1 uM relative to untreated control; format: functional; conditions: read-out: Activity
[6] = test system: A549; assay: Growth inhibition of human A549 cells assessed as cell growth at 10 uM relative to untreated control; format: functional; conditions: read-out: Activity
[7] = test system: CAKI-1; assay: Growth inhibition of human Caki1 cells; format: functional
Summary of the method: (§1)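 Run externally at the National Cancer Institute as a 59-cell-line panel screen, with concentrations up to 100 μM. Growth was scored relative to control, where negative growth or total cell kill was possible. Data are in the Supporting Information.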

[8] = test system: TK-10; assay: Growth inhibition of human TK10 cells assessed as cell growth at 10 uM relative to untreated control; format: functional; conditions: read-out: Activity
[9] = test system: UACC-257; assay: Growth inhibition of human UACC257 cells; format: functional
[10] = test system: HCC 2998; assay: Growth inhibition of human HCC2998 cells assessed as cell growth at 1 nM relative to untreated control; format: functional; conditions: read-out: Activity; summary of the method: as §1
[11] = test system: T47D; assay: Growth inhibition of human T47D cells assessed as cell growth at 10 uM relative to untreated control; format: functional; conditions: read-out: Activity
[12] = test system: MDA-MB-435; assay: Growth inhibition of human MDA-MB-435 cells assessed as cell growth at 1 uM relative to untreated control; format: functional; conditions: read-out: Activity
[13] = test system: DU-145; assay: Growth inhibition of human DU145 cells assessed as cell growth at 10 uM relative to untreated control; format: functional; conditions: read-out: Activity; summary of the method: as §1
[14] = test system: SR; assay: Growth inhibition of human SR cells assessed as cell growth at 1 nM relative to untreated control; format: functional; conditions: read-out: Activity
[15] = test system: SN12C; assay: Growth inhibition of human SN12C cells assessed as cell growth at 1 uM relative to untreated control; format: functional; conditions: read-out: Activity
[16] = test system: A549; assay: Growth inhibition of human A549 cells assessed as cell growth at 100 nM relative to untreated control; format: functional; conditions: read-out: Activity
[17] = test system: NCI-H23; assay: Growth inhibition of human NCI-H23 cells assessed as cell growth at 100 nM relative to untreated control; format: functional; conditions: read-out: Activity
[18] = test system: IGROV-1; assay: Growth inhibition of human IGROV1 cells assessed as cell growth at 100 nM relative to untreated control; format: functional; conditions: read-out: Activity
[19] = test system: SF-295; assay: Growth inhibition of human SF295 cells assessed as cell growth at 10 nM relative to untreated control; format: functional; conditions: read-out: Activity
[20] = Growth inhibition of human Hs 578T cells assessed as cell growth at 10 nM relative to untreated control; format: functional; conditions: read-out: Activity
[21] = test system: HCT-15; assay: Growth inhibition of human HCT15 cells assessed as cell growth at 10 uM relative to untreated control; format: functional; conditions: read-out: Activity; summary of the method: as §1
[22] = test system: CCRF-CEM; assay: Growth inhibition of human CCRF-CEM cells assessed as cell growth at 100 nM relative to untreated control; format: functional; conditions: read-out: Activity
[23] = target: DNA (cytosine-5)-methyltransferase 3B (Homo sapiens) (UniProt Q9UBC3); assay: Binding affinity to DNMT3b in human PC3 cells cytoplasm at 5 uM after 1 hr by antibody staining; format: cell-based; conditions: PC-3
Summary of the method: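 PC-3 cells were plated overnight on fibronectin/[…]-coated slides and treated with 5 μM compound or DMSO for 1-6 h. Cells were PBS-washed, fixed in 4% formaldehyde, and stained with propidium iodide (nuclei) and anti-DNMT3a or anti-DNMT3b antibody. The compound was excited at 725 nm by multiphoton laser and imaged through a 500-550 nm filter by confocal microscopy.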

[24] = test system: HCT-15; assay: Growth inhibition of human HCT15 cells assessed as cell growth at 1 uM relative to untreated control; format: functional; conditions: read-out: Activity; summary of the method: as §1
[25] = test system: HOP-62; assay: Growth inhibition of human HOP62 cells assessed as cell growth at 10 nM relative to untreated control; format: functional; conditions: read-out: Activity; summary of the method: as §1
[26] = test system: HCT-15; assay: Growth inhibition of human HCT15 cells assessed as cell growth at 1 nM relative to untreated control; format: functional; conditions: read-out: Activity; summary of the method: as §1
[27] = test system: SK-OV-3; assay: Growth inhibition of human SKOV3 cells assessed as cell growth at 1 uM relative to untreated control; format: functional; conditions: read-out: Activity
[28] = test system: DU-145; assay: Growth inhibition of human DU145 cells; format: functional; summary of the method: as §1
[29] = test system: UACC-62; assay: Growth inhibition of human UACC62 cells; format: functional
[30] = test system: SK-OV-3; assay: Growth inhibition of human SKOV3 cells assessed as cell growth at 100 nM relative to untreated control; format: functional; conditions: read-out: Activity
[31] = test system: EKVX; assay: Growth inhibition of human EKVX cells assessed as cell growth at 10 nM relative to untreated control; format: functional; conditions: read-out: Activity; summary of the method: as §1
[32] = test system: OVCAR-4; assay: Growth inhibition of human OVCAR4 cells assessed as cell growth at 100 nM relative to untreated control; format: functional; conditions: read-out: Activity
[33] = test system: KM12; assay: Growth inhibition of human KM12 cells assessed as cell growth at 1 nM relative to untreated control; format: functional; conditions: read-out: Activity
[34] = test system: CAKI-1; assay: Growth inhibition of human Caki1 cells assessed as cell growth at 10 nM relative to untreated control; format: functional; conditions: read-out: Activity; summary of the method: as §1
[35] = test system: TK-10; assay: Growth inhibition of human TK10 cells assessed as cell growth at 1 nM relative to untreated control; format: functional; conditions: read-out: Activity
[36] = test system: OVCAR-3; assay: Growth inhibition of human OVCAR-3 cells assessed as cell growth at 10 uM relative to untreated control; format: functional; conditions: read-out: Activity
[37] = test system: NCI-H322M; assay: Growth inhibition of human NCI-H322M cells assessed as cell growth at 1 nM relative to untreated control; format: functional; conditions: read-out: Activity
[38] = test system: U-251; assay: Growth inhibition of human U251 cells assessed as cell growth at 10 uM relative to untreated control; format: functional; conditions: read-out: Activity
[39] = test system: A549; assay: Growth inhibition of human A549 cells; format: functional
[40] = test system: EKVX; assay: Growth inhibition of human EKVX cells; format: functional; summary of the method: as §1
[41] = test system: PC-3; assay: Antitumor activity against human PC3 cells xenografted in athymic BALB/c mouse assessed as reduction in tumor volume at 10 mg/kg, ip dosed every other day for 28 days relative to untreated control; format: functional; set-up: scale not given: the % may be the effect or the level left; conditions: route intraperitoneal
Summary of the method: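 Male athymic Balb/c nude mice (18-22 g) got 3 × 10⁶ PC-3 cells subcutaneously in the right axillary region. After one week they were randomized into two groups of four. Dosing was 10 mg/kg ip or vehicle once every other day for 28 days. Vehicle was DMSO stock diluted in 1:1 PEG 400/PBS. Tumour volume was measured by caliper as length × width × height/2. Data are mean ± SEM (n = 4).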

[42] = test system: COLO 205; assay: Growth inhibition of human COLO205 cells assessed as cell growth at 1 uM relative to untreated control; format: functional; conditions: read-out: Activity
[43] = read-out: LC50 (the source's name)

Compound: COc1ccc2c(c1)[nH]c1c(C)c(OS(=O)(=O)c3cccc4c(N(C)C)cccc34)ccc12
- GI50 [1]: 50.3 µM
- TGI [1]: > 100 µM
- CC50 [1, 43]: > 100 µM
- growth at 0.01 µM [2]: 102%
- growth at 1 µM [3]: 21%
- growth at 0.01 µM [4]: 110%
- growth at 1 µM [5]: 13%
- growth at 10 µM [6]: 12%
- GI50 [7]: 27.5 µM
- TGI [7]: > 100 µM
- CC50 [7, 43]: > 100 µM
- growth at 10 µM [8]: 6%
- GI50 [9]: 11.5 µM
- TGI [9]: > 100 µM
- CC50 [9, 43]: > 100 µM
- growth at 0.001 µM [10]: 99%
- growth at 10 µM [11]: 2%
- growth at 1 µM [12]: -5%
- growth at 10 µM [13]: 2%
- growth at 0.001 µM [14]: 102%
- growth at 1 µM [15]: 51%
- growth at 0.1 µM [16]: 95%
- growth at 0.1 µM [17]: 81%
- growth at 0.1 µM [18]: 98%
- growth at 0.01 µM [19]: 93%
- growth at 0.01 µM [20]: 103%
- growth at 10 µM [21]: 19%
- growth at 0.1 µM [22]: 91%
- Activity [23]: Active
- growth at 1 µM [24]: 25%
- growth at 0.01 µM [25]: 111%
- growth at 0.001 µM [26]: 98%
- growth at 1 µM [27]: 32%
- GI50 [28]: 3.54 µM
- TGI [28]: > 100 µM
- CC50 [28, 43]: > 100 µM
- GI50 [29]: 3.39 µM
- TGI [29]: > 100 µM
- CC50 [29, 43]: > 100 µM
- growth at 0.1 µM [30]: 99%
- growth at 0.01 µM [31]: 96%
- growth at 0.1 µM [32]: 87%
- growth at 0.001 µM [33]: 110%
- growth at 0.01 µM [34]: 86%
- growth at 0.001 µM [35]: 97%
- growth at 10 µM [36]: -9%
- growth at 0.001 µM [37]: 98%
- growth at 10 µM [38]: 14%
- GI50 [39]: 4.98 µM
- TGI [39]: > 100 µM
- CC50 [39, 43]: > 100 µM
- GI50 [40]: 5.44 µM
- TGI [40]: > 100 µM
- CC50 [40, 43]: > 100 µM
- Activity [41]: 40%
- growth at 1 µM [42]: 23%
